The values that follow come from ChEMBL document CHEMBL1811814, “Synthesis and evaluation of indole, pyrazole, chromone and pyrimidine based conjugates for tumor growth inhibitory activities--development of highly efficacious cytotoxic agents” (Eur J Med Chem, 2010).

Each structure is given as a SMILES string.

Holding throughout (type): organism-based
Series [1] deals with Mus musculus. In words: Toxicity in mouse assessed as mouse survival at 400 mg/kg, ip qd on day 19. Also noted: dose 400 mg/kg, route intraperitoneal. The conditions noted are these: in vivo. An outline of the steps: (§1)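 Female athymic nude mice were given intraperitoneal injections of 400, 200 or 100 mg/kg, one mouse per dose level. Body weight loss was monitored, and survival was recorded after 19 days.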

For series [2], the system named is Mus musculus. Nature of the series: Toxicity in mouse assessed as mouse survival at 100 mg/kg, ip qd on day 19. Also noted: dose 100 mg/kg, route intraperitoneal. The conditions noted are these: in vivo. An outline of the steps:
as §1

For series [3], the system named is Mus musculus. Nature of the series: Toxicity in mouse assessed as mouse survival at 25 mg/kg, ip qd on day 19. Also noted: dose 25 mg/kg, route intraperitoneal. The settings on record: in vivo.
Series [4] relates to Mus musculus. Nature of the series: Toxicity in mouse assessed as mouse survival at 200 mg/kg, ip qd on day 19. Also noted: dose 200 mg/kg, route intraperitoneal. The settings on record: in vivo. A digest of the protocol:
as §1

In series [5] the test system is Mus musculus. In words: Toxicity in mouse assessed as mouse survival at 50 mg/kg, ip qd on day 19. Also noted: dose 50 mg/kg, route intraperitoneal. The settings on record: in vivo.
Series [6] in a line: Toxicity in mouse assessed as mouse survival administered intraperitoneally once daily measured after 19 days. The conditions noted are these: in vivo, ip. A digest of the protocol: as §1

Turning to `O=C1NC(=O)C(=Cc2cn(Cc3ccccc3)c3ccccc23)C(=O)N1`, the Activity result was “Toxic” in the series with Mus musculus [1]; “Toxic” in the series on Mus musculus [2]; “Non-toxic” with Mus musculus [3]; “Toxic” with Mus musculus [4]; “Non-toxic” with Mus musculus [5]. For the same compound, the MTD at 456 h in series [6] is 50 mg/kg.
